Measurements published in ChEMBL document CHEMBL1687745 (Antimicrob Agents Chemother, 2009).
Converted amounts (≈) assume the structure as drawn. The source made the active and inactive calls. No cut-off for these calls is given here.

Tests used:
[1] = tested on: Mycolicibacterium smegmatis; experiment: Antimicrobial activity against Mycobacterium smegmatis 700009 by broth microdilution method; type: functional
Method in brief: (§1)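 Broth microdilution. Log-phase cultures (5 × 10^5 CFU/ml) seeded in 96-well plates with compound from 0 to 20 µM or 1% DMSO control. Incubated at 37°C for 16 to 20 h. Growth read as absorbance at 600 nm.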

Yersinia pestis [2] = experiment: Antimicrobial activity against Yersinia pestis by broth microdilution method; type: functional
Staphylococcus aureus [3] = experiment: Antibacterial activity against MBX 1090 resistant Staphylococcus aureus NCTC8325 isolates selected on 10 to 12 days of serial passage through MBX 1090; type: functional
Method in brief: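 Eight independent S. aureus NCTC8325 cultures were grown with compound at 0.125× to 128× MIC. Each day, cells were passaged from the highest-concentration well still showing >50% of untreated growth, for up to 20 days. Colonies isolated from resistant cultures were confirmed by MIC assay.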

Enterococcus faecalis [4] = experiment: Antimicrobial activity against vancomycin-resistant Enterococcus faecalis ATCC 51575 by broth microdilution method; type: functional
Enterococcus faecalis [5] = experiment: Antimicrobial activity against Enterococcus faecalis 29212 clinical isolate by broth microdilution method; type: functional
Burkholderia mallei = experiment: Antimicrobial activity against Burkholderia mallei ATCC 23344 by broth microdilution method; type: functional
Bacillus anthracis [6] = experiment: Antimicrobial activity against Bacillus anthracis Vollum clinical isolate by broth microdilution method; type: functional
Staphylococcus aureus [7] = experiment: Antimicrobial activity against Staphylococcus aureus by broth microdilution method; type: functional; method in brief: as §1
Bacillus anthracis [8] = experiment: microbe, parasite or virus in culture; conditions: Ames
Bacillus anthracis [9] = experiment: Protection against Bacillus anthracis Sterne spores induced cell death in mouse J774A1 cells assessed as dead cells at 10 uM by Sytox green dye staining assay relative to untreated control; type: functional, J774.A1
Bacillus anthracis [10] = experiment: microbe, parasite or virus in culture; conditions: Ames; remark: listed apart in the source
Bacillus subtilis [11] = experiment: Antimicrobial activity against Bacillus subtilis clinical isolate by broth microdilution method; type: functional
Bacillus anthracis [12] = experiment: Antibacterial activity against Bacillus anthracis Ames spores infected in C57BL/6 mouse assessed as mouse survival rate at 1 mg/kg, ip for 5 days every 6 hrs administered 6 hrs post bacterial challenge measured up to 20 days post infection; type: functional; conditions: route intraperitoneal
Bacillus anthracis [13] = experiment: Antimicrobial activity against Bacillus anthracis Ames by broth microdilution method in presence of 10% fetal calf serum; type: functional
[14] = tested on: Burkholderia thailandensis; experiment: Antimicrobial activity against Burkholderia thailandensis by broth microdilution method; type: functional
Bacillus anthracis [15] = experiment: Protection against Bacillus anthracis Sterne spores induced cell death in mouse J774A1 cells assessed as live viable cells at 10 uM by Sytox green dye staining assay relative to untreated control; type: functional, J774.A1
Enterococcus faecalis [16] = experiment: Antimicrobial activity against Enterococcus faecalis clinical isolate by broth microdilution method; type: functional; method in brief: as §1
[17] = tested on: Burkholderia pseudomallei; experiment: Antimicrobial activity against Burkholderia pseudomallei DD503 by broth microdilution method; type: functional
Burkholderia cepacia = experiment: Antimicrobial activity against Burkholderia cepacia clinical isolate by broth microdilution method; type: functional; method in brief: as §1
Bacillus licheniformis = experiment: Antimicrobial activity against Bacillus licheniformis clinical isolate by broth microdilution method; type: functional
Enterococcus faecium = experiment: Antimicrobial activity against vancomycin-resistant Enterococcus faecium B42762 by broth microdilution method; type: functional
Brevibacillus brevis = experiment: Antimicrobial activity against Bacillus brevis clinical isolate by broth microdilution method; type: functional; method in brief: as §1
Pseudomonas aeruginosa = experiment: Antimicrobial activity against Pseudomonas aeruginosa PAO1 by broth microdilution method; type: functional; method in brief: as §1
Staphylococcus aureus [18] = experiment: Antimicrobial activity against Staphylococcus aureus ATCC 25923 by broth microdilution method; type: functional; method in brief: as §1
Staphylococcus aureus [19] = experiment: Antimicrobial activity against methicillin-resistant Staphylococcus aureus clinical isolate by broth microdilution method; type: functional
Escherichia coli = experiment: Antimicrobial activity against Escherichia coli J53 clinical isolate by broth microdilution method; type: functional
Klebsiella pneumoniae = experiment: Antimicrobial activity against Klebsiella pneumoniae 5657 by broth microdilution method; type: functional; method in brief: as §1
Bacillus subtilis [20] = experiment: Inhibition of DNA synthesis in Bacillus subtilis BD54 at 5 X MIC by [3H]thymidine incorporation assay; type: functional, organism-based
Method in brief: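 Precursors were [methyl-3H]thymidine (DNA), [5-3H]uridine (RNA), L-[4,5-3H]leucine (protein) and N-acetyl-D-[1-3H]glucosamine (cell wall). Samples taken over time, precipitated with equal volume of ice-cold 20% TCA, filtered on glass fibre, and counted. cpm plotted against time.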

[21] = tested on: Mycolicibacterium smegmatis; experiment: Antimicrobial activity against Mycobacterium smegmatis 19420 by broth microdilution method; type: functional; method in brief: as §1
Bacillus pumilus = experiment: Antimicrobial activity against Bacillus pumilus clinical isolate by broth microdilution method; type: functional; method in brief: as §1
Staphylococcus aureus [22] = experiment: Antimicrobial activity against methicillin-resistant Staphylococcus aureus 1094 by broth microdilution method; type: functional
[23] = tested on: Mycolicibacterium smegmatis; experiment: Antimicrobial activity against Mycobacterium smegmatis 35798 by broth microdilution method; type: functional; method in brief: as §1
Bacillus anthracis [24] = experiment: Antimicrobial activity against Bacillus anthracis Sterne spores by broth microdilution method; type: functional
Staphylococcus aureus [25] = experiment: Antibacterial activity against Staphylococcus aureus Smith infected in Swiss Webster mouse assessed as assessed as protection against microbe-induced mortality at 10 mg/kg, iv administered as single dose 15 mins post bacterial challenge measured 48 hrs post infection; type: functional
Method in brief: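 Swiss Webster mice (n = 10/group) were challenged i.p. with 8.3 × 10^8 CFU. After 15 min they received a single i.v. dose in 10% dimethyl acetamide–5% dextrose in water (pH 4.0), alongside vehicle and daptomycin (10 mg/kg) controls. Survival was followed for 48 h.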

Priestia megaterium = experiment: Antimicrobial activity against Bacillus megaterium clinical isolate by broth microdilution method; type: functional
Bacillus anthracis [26] = experiment: Antimicrobial activity against Bacillus anthracis Sterne vegetative cells by broth microdilution method; type: functional
Bacillus anthracis [27] = experiment: Inhibition of spore germination in Bacillus anthracis Sterne spores at MIC after 4 hrs; type: functional, organism-based
[28] = Cytotoxicity against human HeLa cells after 3 days by MTS assay in presence of 10% fetal calf serum; type: cell-based
HeLa = experiment: Effect on cell membrane integrity in human HeLa cells assessed as lactate dehydrogenase release at 32 times MIC against Staphylococcus aureus by CytoTox ONE homogenous membrane integrity assay; type: cell-based
Method in brief: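 Confluent HeLa cells in DMEM treated for 1 h with a range of compound concentrations, 1% DMSO final. […] LDH activity in the supernatant measured by a membrane-integrity kit.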

Bacillus subtilis [29] = experiment: Effect on bacterial membrane permeability in Bacillus subtilis BD54 upto 10 times MIC using DiSC3 fluorescent dye staining based fluorimetric assay; type: functional, organism-based
Method in brief: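 B. subtilis BD54 grown in LB to OD600 0.4–0.5, washed, and resuspended to OD600 0.1 in 5 mM HEPES pH 7.4 with 20 mM glucose. Loaded with 1 µM DiSC3(5) for 10 min at room temperature, then 100 mM KCl added. […] Fluorescence read at 5 min (ex 622, em 670 nm). DNP 200 µg/ml positive control; mean ± SD of 8 wells.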

[30] = Cytotoxicity against mouse J774A1 cells assessed as live viable cells at 10 uM by Sytox green dye staining assay relative to untreated control; type: cell-based, J774.A1; conditions: read-out: Activity
Method in brief: (§2)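 J774A.1 macrophages, not infected, treated with 1% DMSO control or compound at 10 µM. Sytox green (impermeant to live cells) added for 15 min at 37°C. Cells centrifuged, washed twice in complete medium containing antibiotics, and analysed by flow cytometry for percent live and dead cells.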

J774.A1 = experiment: Cytotoxicity against mouse J774A1 cells assessed as dead cells at 10 uM by Sytox green dye staining assay relative to untreated control; type: cell-based; conditions: j774.a1, 10 µM; method in brief: as §2
Bacillus anthracis [31] = experiment: Antibacterial activity against Bacillus anthracis Ames spores infected in C57BL/6 mouse assessed as mouse survival rate at 10 mg/kg, ip for 5 days every 6 hrs administered 6 hrs post bacterial challenge measured up to 20 days post infection; type: functional; conditions: route intraperitoneal
Yersinia pestis [32] = experiment: Antibacterial activity against Yersinia pestis CO92 infected in C57BL/6 mouse assessed as protection against microbe-induced mortality at 10 mg/kg, ip for 5 days every 6 hrs administered 6 hrs post bacterial challenge measured after 15 days post infection; type: functional; conditions: route intraperitoneal

C(=C\c1cc2ccc(C3=NCCN3)cc2[nH]1)/c1cc2ccc(C3=NCCN3)cc2[nH]1
MIC [1]: 0.2 µg/mL (≈ 0.507 µM) | MIC (Yersinia pestis [2]): 13 µg/mL (≈ 33 µM) | MIC (Staphylococcus aureus [3]): 16 µg/mL (≈ 40.6 µM) | MIC (Enterococcus faecalis [4]): 0.6 µg/mL (≈ 1.52 µM) | MIC (Enterococcus faecalis [5]): 0.3 µg/mL (≈ 0.76 µM) | MIC (Burkholderia mallei): 1.6 µg/mL (≈ 4.06 µM) | MBC (Bacillus anthracis [6]): 1.2 µg/mL (≈ 3.04 µM) | MIC (Bacillus anthracis [6]): 0.6 µg/mL (≈ 1.52 µM) | MIC (Staphylococcus aureus [7]): 1.2 µg/mL (≈ 3.04 µM) | MBC (Bacillus anthracis [8]): 2.3 µg/mL (≈ 5.83 µM) | MIC (Bacillus anthracis [8]): 0.6 µg/mL (≈ 1.52 µM) | Activity (Bacillus anthracis [9]): 27% | MIC (Bacillus anthracis [10]): 0.2 µg/mL (≈ 0.507 µM) | MIC (Bacillus subtilis [11]): 0.3 µg/mL (≈ 0.76 µM) | survival at 1 mg/kg (Bacillus anthracis [12]): 100% | MIC (Bacillus anthracis [13]): 0.6 µg/mL | MIC [14]: 19 µg/mL (≈ 48.2 µM) | Activity (Bacillus anthracis [15]): 73% | MIC (Enterococcus faecalis [16]): 0.6 µg/mL (≈ 1.52 µM) | MIC [17]: 3.1 µg/mL (≈ 7.86 µM) | MIC (Burkholderia cepacia): 19 µg/mL (≈ 48.2 µM) | MIC (Bacillus licheniformis): 2.3 µg/mL (≈ 5.83 µM) | MIC (Enterococcus faecium): 0.3 µg/mL (≈ 0.76 µM) | MIC (Brevibacillus brevis): 0.6 µg/mL (≈ 1.52 µM) | MIC (Pseudomonas aeruginosa): 25 µg/mL (≈ 63.4 µM) | MIC (Staphylococcus aureus [18]): 0.9 µg/mL (≈ 2.28 µM) | MIC (Staphylococcus aureus [19]): 2.3 µg/mL (≈ 5.83 µM) | MIC (Escherichia coli): 0.6 µg/mL (≈ 1.52 µM) | MIC (Klebsiella pneumoniae): 1.3 µg/mL (≈ 3.3 µM) | inhibition (Bacillus subtilis [20]): Active | MIC [21]: 0.2 µg/mL (≈ 0.507 µM) | MIC (Bacillus pumilus): 0.2 µg/mL (≈ 0.507 µM) | MIC (Staphylococcus aureus [22]): 0.6 µg/mL (≈ 1.52 µM) | MIC [23]: 0.1 µg/mL (≈ 0.253 µM) | MIC (Bacillus anthracis [24]): 0.3 µg/mL (≈ 0.76 µM) | survival at 10 mg/kg (Staphylococcus aureus [25]): 80% | MIC (Priestia megaterium): 0.6 µg/mL (≈ 1.52 µM) | MIC (Bacillus anthracis [26]): 1.2 µg/mL (≈ 3.04 µM) | inhibition (Bacillus anthracis [27]): inactive | CC50 at 72 h [28]: 10 µg/mL | Activity (HeLa): Non-toxic | Activity (Bacillus subtilis [29]): Active

c1cc2cc(-c3ccc(-c4cc5ccc(C6=NCCN6)cc5[nH]4)cc3)[nH]c2cc1C1=NCCN1
MIC [1]: 0.1 µg/mL (≈ 0.225 µM) | MIC (Yersinia pestis [2]): 3.4 µg/mL (≈ 7.65 µM) | MIC (Staphylococcus aureus [3]): Active | MIC (Enterococcus faecalis [4]): 0.1 µg/mL (≈ 0.225 µM) | MIC (Enterococcus faecalis [5]): 0.2 µg/mL (≈ 0.45 µM) | MIC (Burkholderia mallei): 1.7 µg/mL (≈ 3.82 µM) | MIC (Bacillus anthracis [6]): 0.3 µg/mL (≈ 0.675 µM) | MIC (Staphylococcus aureus [7]): 0.3 µg/mL (≈ 0.675 µM) | MBC (Bacillus anthracis [8]): 0.7 µg/mL (≈ 1.57 µM) | MIC (Bacillus anthracis [8]): 0.3 µg/mL (≈ 0.675 µM) | Activity (Bacillus anthracis [9]): 22% | MBC (Bacillus anthracis [10]): 0.4 µg/mL (≈ 0.9 µM) | MIC (Bacillus subtilis [11]): 0.2 µg/mL (≈ 0.45 µM) | viability at 10 µM [30]: 94% | MIC (Bacillus anthracis [13]): 1.1 µg/mL | MIC [14]: 21 µg/mL (≈ 47.2 µM) | Activity (J774.A1): 5% | Activity (Bacillus anthracis [15]): 77% | MIC (Enterococcus faecalis [16]): 0.2 µg/mL (≈ 0.45 µM) | MIC [17]: 1.7 µg/mL (≈ 3.82 µM) | MIC (Burkholderia cepacia): > 20 µg/mL | MIC (Bacillus licheniformis): 0.7 µg/mL (≈ 1.57 µM) | MIC (Enterococcus faecium): < 0.1 µg/mL | MIC (Brevibacillus brevis): 0.7 µg/mL (≈ 1.57 µM) | MIC (Pseudomonas aeruginosa): 7.5 µg/mL (≈ 16.9 µM) | survival at 10 mg/kg (Bacillus anthracis [31]): 100% | MIC (Staphylococcus aureus [18]): 0.1 µg/mL (≈ 0.225 µM) | MIC (Staphylococcus aureus [19]): 0.3 µg/mL (≈ 0.675 µM) | MIC (Escherichia coli): 0.7 µg/mL (≈ 1.57 µM) | MIC (Klebsiella pneumoniae): 3.8 µg/mL (≈ 8.55 µM) | inhibition (Bacillus subtilis [20]): Active | MIC [21]: < 0.1 µg/mL | MIC (Bacillus pumilus): < 0.1 µg/mL | MIC (Staphylococcus aureus [22]): 0.2 µg/mL (≈ 0.45 µM) | MIC [23]: < 0.1 µg/mL | survival at 10 mg/kg (Staphylococcus aureus [25]): 80% | MIC (Priestia megaterium): 0.3 µg/mL (≈ 0.675 µM) | MIC (Bacillus anthracis [26]): 0.7 µg/mL (≈ 1.57 µM) | survival at 10 mg/kg (Yersinia pestis [32]): 90% | inhibition (Bacillus anthracis [27]): inactive | CC50 at 72 h [28]: 3 µg/mL | Activity (HeLa): Non-toxic | Activity (Bacillus subtilis [29]): Active
